Drawing on ChEMBL document CHEMBL4513216, “Probing the Open Global Health Chemical Diversity Library for Multistage-Active Starting Points for Next-Generation Antimalarials” (ACS Infect Dis, 2020), this text covers cytotoxicity for 97 compounds.

A short description of this data set: Toxicity liver stage against HepG2, at 10uM. Type of data set: cell-based. The arrangement: test concentration 10 uM, cell line HepG2-A16-CD81EGFP. To be noted: human, HepG2-A16-CD81EGFP cells; read-out: INHIBITION
In a few lines:
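Uninfected HepG2-A16-CD81EGFP cells, 3 × 10^3 per well, 1536-well, plated on prespotted compound at 10 μM final, parasite-free screening media added to match infected plates; puromycin 10 μM positive, DMSO 0.5% negative; run in parallel with 48 h PbLuc assay at 37 °C, 5% CO2; viability by CellTiter-Glo luminescence, normalized to controls.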
On to `CCc1nnc(CN(C)C(=O)C2CC(=O)N(C3CC3)C2)o1` (configuration not stated), for which the cytotoxicity at 10 µM came to 2.28%.
Take `CNC(=O)c1cnc(/C=C/c2cc(OC)c(OC)c(OC)c2)s1`: the cytotoxicity at 10 µM was -15.5%.
Consider `CNC(=O)c1cccc(C2CNCCN2C(=O)C2CCNCC2)c1` (configuration not stated), for which the cytotoxicity at 10 µM is -2.39%.
For the compound `CC(C)N1C[C@@H]2OCC(=O)N(Cc3ccccc3)[C@@H]2C1`, the cytotoxicity at 10 µM was found to be 10.5%.
For `CC(C)n1nc(Cn2cccc2)c2c1CN(Cc1ccoc1)C2` the value was 1.49%; for `Cc1cccc(CN2CCc3nnc(CN4CCCC4=O)n3CC2)n1`, 5.31%; for `COCC1c2nnn(CC3CC3)c2CCN1C(=O)c1cc(C)on1` (configuration not stated), -132%.
The result for `COCC1CN(Cc2ccncc2)Cc2nnn(CC3CC3)c21` (configuration not stated) reads -5.91%.
Take `CNCC(=O)N[C@H]1CN(c2nc(C)c3c(n2)CCCC3)C[C@@H]1C1CC1`: the cytotoxicity at 10 µM was determined as 13.2%.
The result for `COc1ccccc1C(N)CC(C)C` (configuration not stated) reads 6%; that for `CC(C)COc1cncc(NCc2nnc3ccccn23)n1`, 13.1%; that for `O=C(NCCc1ccn(-c2ccc(F)cc2)n1)C1CCCOC1` (configuration not stated), 6.65%.
The result for `C1CC(NCC2CC2)CN(Cc2noc(C3CC3)n2)C1` (configuration not stated) reads -3.09%; that for `COc1cc2nc(C)n(CC(=O)NCCN(C)C)c(=O)c2cc1OC`, -7.18%; that for `c1ccc(OCc2nnc3n2CCN(CC2CC2)C3)nc1`, -0.945%.
Consider `COc1ncccc1CNC(=O)c1cc(Cl)ccn1`, for which the cytotoxicity at 10 µM was -7.51%.
For the compound `Cc1noc(CN2CCN(C(C)C(=O)NCc3cccs3)CC2)n1` (configuration not stated), the cytotoxicity at 10 µM was found to be 17.2%.
Regarding `Cc1noc(C)c1CNC(=O)N1CCCC(C)CC1` (configuration not stated), the cytotoxicity at 10 µM was -7.31%.
The result for `CC(NC(=O)NCCCO)c1ccc2c(c1)OCCO2` (configuration not stated) reads -2.92%.
For `COc1ccc(S(=O)(=O)NCC(c2cccn2C)N(C)C)cc1F` (configuration not stated) the value was -0.418%.
The result for `Cc1csc2ncc(-c3ccnc(N4CCCC4)n3)c(=O)n12` reads -13.2%; that for `Cc1nc(C)n(CC2CCCN2CCCOc2ccc(F)cc2)n1` (configuration not stated), -6.72%; that for `CNc1cc2c(nn1)CCN(C(=O)c1ccoc1)C2`, 4.6%.
Take `Cn1c(-c2ccccc2Cl)nc2cc(C(=O)NCCS(C)(=O)=O)cnc21`: the cytotoxicity at 10 µM is -3.2%.
Consider `CC(CCN(C)C)NC(=O)N1CCSC(C)(C)C1` (configuration not stated), for which the cytotoxicity at 10 µM was 5.4%.
The result for `c1cc(-c2cn3nccc3nc2C2CCCCC2)nc(N2CCCC2)n1` reads 10.7%; that for `COCCCN1C(=O)CC[C@H]2CN(c3ccc(C(N)=O)cn3)CC[C@H]21`, 5.03%; that for `Cc1oncc1C(=O)N1CCC2(CC1)CC(c1ccccc1)C(=O)N2C` (configuration not stated), -14.5%.
Turning to `CCC(Nc1nccc(C2CCCC2)n1)c1ccccn1` (configuration not stated), the cytotoxicity at 10 µM is -126%.
The result for `Cc1ccc(NC2CCN(C(=O)c3ccc(C)o3)CC2)nn1` reads -4.69%.
With `COCCCNC(=O)Nc1cccc2ncccc12`, the cytotoxicity at 10 µM is -4.84%.
For `COCCCNC(=O)C1(NC(=O)c2ccc3[nH]ncc3c2)CCCC1` the value was -1.62%.
Regarding `COc1cccc(CNc2nc(N3CCOCC3)ns2)c1OC`, the cytotoxicity at 10 µM is -2.76%.
The result for `COc1cccc(C(O)CNC(=O)CC2CCCCC2)c1` (configuration not stated) reads -2.11%; that for `NC(=O)N1CCCC(C(=O)NCc2ccccc2OC(F)(F)F)C1` (configuration not stated), 1.01%; that for `O=C(NCC1CC1)C1CN(C(=O)NC2CCCC2)Cc2cncn2C1` (configuration not stated), -106%.
As for `COC(=O)c1cc(C2CC2)nc2c(C#N)cnn12`, the cytotoxicity at 10 µM was determined as 14%.
Turning to `CC(=O)N1CCC(Cc2cnc(-c3c(C)nn(C)c3C)cn2)CC1`, the cytotoxicity at 10 µM was -11.8%.
For `CN(Cc1nc2ccccc2o1)C1CCCN(c2cccnn2)C1` (configuration not stated) the value was -9.43%.
In the case of `O=C(CCN1CCOC1=O)Nc1cnn(-c2ccccc2Cl)c1`, the cytotoxicity at 10 µM was -3.39%.
For `CS(=O)(=O)N1CCOC2(CCN(c3nccs3)CC2)c2ccccc21` the value was 1.18%; for `CCN(CC)C(=O)c1ccc(-c2ccsc2)nc1C`, -13.4%; for `Cc1csc2ncnc(N3CCCC(Cn4cc(C(C)(C)O)nn4)C3)c12` (configuration not stated), 2.74%.
On to `Cc1ncc2c(c1CNC(=O)C1(C)CC1)CCNC2`, for which the cytotoxicity at 10 µM was -50.3%.
For `CCn1nc(C)c(NC(=O)C(C)C)c1C`, the cytotoxicity at 10 µM is 1.73%.
For the compound `CS(=O)(=O)N1CC[C@H]2[C@H](C[C@@H](Cn3cncn3)N2CC2CC2)C1`, the cytotoxicity at 10 µM was -6.25%.
For `CCOCc1ccc(CNC2=NCCCN2)cc1` the value was -51.5%.
For `Cc1cnn(C2CN(Cc3nc(-c4ccccn4)no3)C2)c1` the value was 3.24%; for `Cc1nc([C@@H]2C[C@H]3CN(Cc4ccc5c(c4)OCO5)C[C@H]3O2)no1`, -115%.
In the case of `COc1ccc(Br)cc1CN(C)c1nc2c(cnn2C)c(=O)[nH]1`, the cytotoxicity at 10 µM came out at 48.1%.
The result for `COc1cccc(OCCc2nc3c(cc2C(N)=O)CCC3)c1` reads 7.32%; that for `OCc1ccc(-c2nccn2CCc2nc3c(s2)CCCC3)o1`, 4.71%; that for `O=C(c1cscn1)N1CCC[C@]2(C[C@@H](OCC3CC3)CO2)C1`, -69.9%.
The result for `COC(=O)[C@@H](NC(=O)Nc1ccc(C(C)=O)cc1)C(C)C` reads 10.1%; that for `C=C(C)COc1ccc(C(=O)NCC2CC(CC)=NO2)cc1` (configuration not stated), -48.2%; that for `CC[C@H](C)[C@H](NC(=O)c1ccccc1-n1cnnn1)C(=O)OC`, 5.16%.
For `Cc1ccc(N2C[C@H]3CCN(Cc4ccncc4)C[C@H]3C2)nn1`, the cytotoxicity at 10 µM is -111%.
In the case of `CCN(CC)S(=O)(=O)N(C)Cc1ccncc1`, the cytotoxicity at 10 µM came out at 0.52%.
For `COC(=O)COn1c(SCC(=O)OC)nc2ccccc2c1=O` the value was -8.38%.
The result for `COCCN1CCC2(COCc3c(C)nc(N4CCOCC4)nc32)C1` (configuration not stated) reads -130%.
On to `COC(=O)c1cccc(S(=O)(=O)Nc2ncc(C)s2)c1`, for which the cytotoxicity at 10 µM was found to be 0.158%.
Regarding `O=C(COc1ccc2cccnc2c1)N1CCN[C@H]2CS(=O)(=O)C[C@H]21`, the cytotoxicity at 10 µM amounted to 7.98%.
As to `c1ccc(CO[C@@H]2CN(Cc3cccnc3)[C@@H]3COC[C@@H]32)nc1`, the cytotoxicity at 10 µM is -98.7%.
For `CCn1ccc2ccnc(CC3CN(C(=O)c4cnco4)C3)c21` the value was -6.61%; for `CC1CN(Cc2ccccc2)CCCN1CCS(C)(=O)=O` (configuration not stated), -1.4%.
The result for `CC(C)(C)C(CCO)NC(=O)Nc1ccccc1` (configuration not stated) reads -3.3%.
For `CCN1CC2(CC1=O)CN(Cc1ccsc1)CCN(C(=O)C(C)C)C2` (configuration not stated) the value was 5.08%; for `Cc1sc2c(C3CCCN(S(C)(=O)=O)C3)nc(C)n2c1C` (configuration not stated), -33%; for `Cc1nc(N(C)Cc2cccc(O)c2)nc2cc(S(C)(=O)=O)ccc12`, -2.54%.
Take `Nc1ccnc(N2CCC(CCc3ccccc3)(C(=O)O)CC2)n1`: the cytotoxicity at 10 µM was -3.65%.
The result for `Cc1ccc([C@@H]2CN(C(=O)c3cc(C)n[nH]3)C[C@H]2NC(=O)C2CC2)cc1` reads -7.77%.
As for `Cn1nnc2c1CCN(Cc1ccco1)C2COCc1ccccc1` (configuration not stated), the cytotoxicity at 10 µM is -133%.
The result for `Cn1cc(C2CCCN2CCCn2c(=O)oc3ccccc32)cn1` (configuration not stated) reads 5.63%; that for `CCn1cc(CN2CCCN(C(=O)CCn3cc(C)cn3)CC2)cn1`, -2.11%; that for `CC(C)c1cc(N2CCC[C@H](N)C2)n2nccc2n1`, -5.42%.
The result for `COCCNC(=O)Cn1c(-c2cccc(F)c2)nc(C)c(CCO)c1=O` reads -2.37%; that for `Fc1ccc(Cn2ncc3c2CN(c2noc(C4CC4)n2)C3)cc1`, -2.76%; that for `O=C(CSc1ccncc1)NC1CC(=O)N(CCc2ccccc2)C1` (configuration not stated), 0.318%.
For `Oc1cc(C2CCCCN2Cc2cccs2)nc(-c2ccccn2)n1` (configuration not stated) the value was 39.1%.
As to `CC(C)(C)C(=O)NCCC(=O)NC(C)(C)c1ccc2c(c1)OCCO2`, the cytotoxicity at 10 µM was -1.22%.
For `CCc1cc(=O)[nH]c2nnc(SCC(=O)NC(C)C)n12` the value was -6.93%.
For `N#Cc1c(Cl)nsc1NCc1ccc(N2CCCC(C(N)=O)C2)cc1` (configuration not stated) the value was -9.65%; for `CC(=O)N1CCCCCC1C1CCN(Cc2nnc(C(C)(C)C)o2)CC1` (configuration not stated), -42.3%.
Turning to `CSc1ccc(CN2CCC(CCC(=O)Nc3ccccc3)CC2)cc1`, the cytotoxicity at 10 µM was 6.8%.
Consider `CN(CC1(O)CCCN(CCC2CCCCC2)C1=O)C1CCOCC1` (configuration not stated), for which the cytotoxicity at 10 µM came to 12.7%.
The result for `Cn1ccnc1CN1CCC2(CC1)CC(Oc1cccnc1)C2` reads -20.7%; that for `CC(C)SCC(=O)N1Cc2cnc(-c3ccccc3)nc2C1`, 1.2%; that for `COCC(NC(=O)NCc1cccc(Cl)c1)c1ccco1` (configuration not stated), 6.4%.
For `Cc1ccn2c(F)c(C(=O)N3CCC4(CCC(=O)N(C)C4)CC3)nc2c1` the value was 5.96%.
For `COCCC1CCN([C@@H]2c3ccccc3C3(CCNCC3)[C@H]2O)CC1` the value was 1.35%; for `Cc1ccc(Oc2ncccc2CNC2Cc3ccccc3C2)cn1`, -2.19%.
For `COc1ccc(OC)c(CN2CCN(Cc3cscn3)CC2)c1`, the cytotoxicity at 10 µM was -7.15%.
As to `CS(=O)(=O)NCCCN1CCCC1c1ccsc1` (configuration not stated), the cytotoxicity at 10 µM is 2.85%.
`CNS(=O)(=O)CCCN1CCN(C(C#N)c2ccccc2)CC1` (configuration not stated): the cytotoxicity at 10 µM came out at 7.7%.
`COc1cc(N2CCC(c3nccn3Cc3ccccc3)CC2)ncn1`: the cytotoxicity at 10 µM worked out at 5.44%.
`NC(=O)N1CCCC(C(=O)NCc2noc(Cc3ccccc3)n2)C1` (configuration not stated): the cytotoxicity at 10 µM worked out at 2.4%.
Turning to `CCC[C@H]1CN(c2nccc(NCC)n2)C[C@@H]1NS(=O)(=O)N(C)C`, the cytotoxicity at 10 µM was -144%.
